Assay results pooled from the literature.
Each line is one published result; the experiments were not run side by side.
Target: RAC-alpha serine/threonine-protein kinase (AKT1, Homo sapiens, UniProt P31749)

The remaining binding of `C[C@@H]1CN(c2ccc3ncc(-c4ccc5[nH]nc(C6CC6)c5c4)n3n2)C[C@H](C)O1` is reported as 98% (binding; competition with immobilised ligand; 50 nM).
For `COc1cnc(Nc2cccc(S(N)(=O)=O)c2)nc1N1CCN(c2ccccc2)CC1`, the remaining binding was 100% (binding; competition with immobilised ligand; 1 µM).
For `CN(C)c1nccc(-c2cnn3ncccc23)n1`, the remaining binding was 100% (binding; 1 µM).
`O=C(c1ccc(Nc2ncc(Cl)c(-c3cc4ccccc4s3)n2)cc1)N1CCC(N2CCCC2)CC1` has a remaining binding of 100% (binding; competition with immobilised ligand; 1 µM).
For `COc1ncc2cc3ccccc3nc2c1C#N`, the remaining binding was 92% (cell-free assay; competition with immobilised ligand; 5 µM).
The remaining binding of `O=C(Nc1cnc(Oc2ccc(F)cc2)nc1)N1CCc2ncccc2[C@@H]1c1ccc(F)cc1` is reported as 100% (cell-free assay; competition with immobilised ligand; 1 µM).
The remaining binding of `CC(C)(C)c1ccc(-c2nc(CBr)nn2-c2cccc(O)c2)cc1` is reported as 94% (cell-free assay; competition with immobilised ligand; 10 µM).
With `O=C(NCCCN1CCOCC1)c1ccc(Nc2nccc(-c3cc4ccccc4s3)n2)cc1` the remaining binding was 100% (binding; competition with immobilised ligand; 1 µM).
`CC1=C(C#N)C(c2ccc3c(c2)c(NC(=O)c2ccccc2C)nn3C)C(C#N)=C(C)N1` has a remaining binding of 94% (cell-free assay; competition with immobilised ligand; 1 µM).
`O=C(NCCCN1CCOCC1)c1ccc(Nc2ncc(Cl)c(-c3ccc(Cl)s3)n2)cc1` gave a remaining binding of 100% (binding; competition with immobilised ligand; 1 µM).
For `COc1cnc(Nc2cccc(S(N)(=O)=O)c2)nc1N1CCN(c2ccccc2)C(=O)C1`, the remaining binding was 100% (binding; competition with immobilised ligand; 1 µM).
With `Cc1cnn2ncc(-c3ccnc(N(C)C)n3)c2c1` the remaining binding was 94% (binding; 1 µM).
`CS(=O)(=O)N1CCCC(NC(=O)[C@H](CCC2CCCCC2)NC(=O)c2ccc(CNC(=O)c3cnc4ccccn34)cc2)C1` (stereo partly shown) has a remaining binding of 100% (cell-free assay; competition with immobilised ligand; 0.1 µM).
`C[C@H]1CCN(c2nccc(-c3cnn4ncccc34)n2)C1` gave a remaining binding of 92% (binding; 1 µM).
The remaining binding of `O=C(NCCCC1CCCCC1)c1ccc(CNC(=O)c2cnn(-c3ccccc3)c2C(F)(F)F)cc1` is reported as 100% (cell-free assay; competition with immobilised ligand; 0.1 µM).
`C[C@@H](c1ccc(-n2cnc3c(N)ncnc32)cc1)N1CCc2nn(C)c(Cc3ccccc3)c2C1=O` gave a remaining binding of 100% (binding; competition with immobilised ligand; 0.1 µM).
For `Nc1ncc2c(n1)-c1c([nH]c3ccc(C#CC4CC4)cc13)CCCC2`, the remaining binding was 95% (binding; competition with immobilised ligand; 1 µM).
The remaining binding of `CN(c1nccc(-c2cnn3ncccc23)n1)C1CC1` is reported as 100% (binding; 1 µM).
`CN1CCN(c2cnc3c(C4CCN(C(=O)c5ccc(OC(F)(F)F)cc5N)CC4)ncnc3c2)CC1` has a remaining binding of 100% (cell-free assay; competition with immobilised ligand; 1 µM).
The remaining binding of `N[C@H]1CCN(c2nccc(-c3cnn4ncccc34)n2)C1` is reported as 97% (binding; 1 µM).
The remaining binding of `O=C(NCc1ncc(C(F)(F)F)cc1Cl)c1ccc2c(c1)C1(CCS(=O)(=O)CC1)[C@@H](C1CC1)N2S(=O)(=O)c1ccc(F)cc1` is reported as 94% (cell-free assay; competition with immobilised ligand; 1 µM).
With `CC1CCCN1c1nccc(-c2cnn3ncccc23)n1` (stereo not shown) the remaining binding was 100% (binding; 1 µM).
For `O=C(Nc1c[nH]nc1C(=O)NC1CCNCC1)c1cc(F)cc(F)c1`, the remaining binding was 92% (binding; competition with immobilised ligand; 1 µM).
For `CC(=O)C1=C(C)N(c2cccc(C(F)(F)F)c2)C(=O)N[C@@H]1c1ccc(C#N)nc1`, the remaining binding was 90.4% (cell-free assay; competition with immobilised ligand; 1 µM).
For `CN(CCCC(F)(F)F)c1nccc(-c2cnn3ncccc23)n1`, the remaining binding was 100% (binding; 1 µM).
